Experimental data: ChEMBL document CHEMBL4354800, “Amphiphilic nebramine-based hybrids Rescue legacy antibiotics from intrinsic resistance in multidrug-resistant Gram-negative bacilli” (Eur J Med Chem, 2019)

Experiments:
Pseudomonas aeruginosa [1] = experiment: Antimicrobial activity against XDR Pseudomonas aeruginosa isolate PA264 infected in Galleria mellonella larvae assessed as survival rate at 75 mg/kg co-administered with 75 mg/kg rifampicin at 2 hrs post-inoculation measured after 24 hrs relative to control; format: functional
Procedure, shortened: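 G. mellonella larvae were injected with ~5 CFU of P. aeruginosa PA264 (10 µL of 5 × 10^2 CFU/mL in PBS) and held 2 h at 37 °C. A single 10 µL injection followed: monotherapy or rifampicin + compound (25+25, 50+50 or 75+75 mg/kg), with PBS as control. Larvae kept at 37 °C were scored every 6 h to 24 h; dead = no response to touch. n = 30 (two runs of 15); Kaplan-Meier.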

Escherichia coli [2] = experiment: Antimicrobial activity against Escherichia coli ATCC 25922 incubated for 18 hrs by broth dilution method; format: functional; conditions: ATCC 25922, 18 h
Procedure, shortened: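 CLSI broth microdilution. Overnight cultures were adjusted to 0.5 McFarland in saline, diluted 1:50 in Mueller-Hinton broth, and inoculated at a final 5 × 10^5 CFU/mL. Compounds were tested as 2-fold serial dilutions and incubated 18 h at 37 °C. MIC was the lowest concentration with no visible turbidity, confirmed by absorbance at 590 nm.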

Escherichia coli [3] = experiment: Synergistic antibacterial activity against Escherichia coli 107115 assessed as fractional inhibitory concentration index in presence of rifampicin incubated for 18 hrs by broth dilution method; format: functional
Procedure, shortened: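 Checkerboard titration of the adjuvant against the antibiotic, run under the CLSI microdilution conditions (MHB, 5 × 10^5 CFU/mL, 18 h, 37 °C). Each agent's FIC is its MIC in combination divided by its MIC alone; FICI is the sum of the two FICs. FICI ≤0.5 was read as synergy, >0.5–4.0 as no interaction, and >4.0 as antagonism.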

Acinetobacter baumannii [4] = experiment: Synergistic antibacterial activity against multidrug-resistant Acinetobacter baumannii ATCC 17978 assessed as fractional inhibitory concentration index in presence of rifampicin incubated for 18 hrs by broth dilution method; format: functional
[5] = Hemolytic activity against porcine erythrocytes assessed as hemoglobin release at 512 ug/ml incubated for 1 hr by spectrophotometric analysis relative to control; format: ADME, cell-based, Sus scrofa, Erythrocyte; conditions: pig, read-out: Activity
Procedure, shortened: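 Porcine erythrocytes were washed three times in PBS and used at 3 × 10^8 cells/mL final. Compounds were serially diluted in PBS at twice the final concentration, mixed with an equal volume of cells, and incubated 1 h at 37 °C. After centrifugation (1000 g, 4 °C, 10 min), hemoglobin in the supernatant was read at 570 nm. Percent hemolysis was scaled between PBS (0%) and 0.1% Triton X-100 (100%).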

Acinetobacter baumannii [6] = experiment: Synergistic antibacterial activity against multidrug-resistant Acinetobacter baumannii AB92247 assessed as fractional inhibitory concentration index in presence of minocycline incubated for 18 hrs by broth dilution method; format: functional
Pseudomonas aeruginosa [7] = experiment: Potentiation of minocycline-induced antibacterial activity against wild type Pseudomonas aeruginosa PAO1 assessed as fold reduction in minocycline MIC at 4.1 uM incubated for 18 hrs by broth microdilution method; format: functional
Procedure, shortened: (§1)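 Antibiotic MIC determined by CLSI broth microdilution (MHB, 5 × 10^5 CFU/mL, 18 h, 37 °C), once alone and once with a fixed concentration of the adjuvant. Potentiation is the ratio of the antibiotic MIC alone to its MIC in the presence of the adjuvant.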

Escherichia coli [8] = experiment: Antimicrobial activity against Escherichia coli 107115 incubated for 18 hrs by broth dilution method; format: functional; conditions: Escherichia coli, 107115, 18 h
Procedure, shortened: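 Broth microdilution per CLSI: overnight cultures set to 0.5 McFarland in saline, diluted 1:50 in Mueller-Hinton broth to a final 5 × 10^5 CFU/mL, added to 2-fold serial dilutions, incubated 18 h at 37 °C; MIC is the lowest concentration without visible turbidity, confirmed at 590 nm.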

Pseudomonas aeruginosa [9] = experiment: Potentiation of rifampicin-induced antibacterial activity against MDR/XDR Pseudomonas aeruginosa isolate 101885 harboring GyrA T83I mutant assessed as fold reduction in rifampicin MIC at 7.5 uM incubated for 18 hrs by broth microdilution method; format: functional
Procedure, shortened: (§2)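 CLSI broth microdilution. Overnight cultures were set to 0.5 McFarland in saline, diluted 1:50 in Mueller-Hinton broth to a final 5 × 10^5 CFU/mL, and incubated 18 h at 37 °C against 2-fold antibiotic dilutions. A fixed adjuvant level was present throughout. MIC = lowest concentration with no visible turbidity, confirmed at 590 nm. Potentiation = fold drop in antibiotic MIC versus antibiotic alone.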

Pseudomonas aeruginosa [10] = experiment: Potentiation of minocycline-induced antibacterial activity against MDR/XDR Pseudomonas aeruginosa isolate PA262-101856 harboring GyrA T83I mutant assessed as fold reduction in minocycline MIC at 7.5 uM incubated for 18 hrs by broth microdilution method; format: functional
Pseudomonas aeruginosa [11] = experiment: Potentiation of minocycline-induced antimicrobial activity against MDR/XDR Pseudomonas aeruginosa isolate PA264-104354 harboring GyrA Thr83Ile mutant assessed as minocycline MIC80 incubated for 18 hrs by broth microdilution method (reference value: 32 microg/ml); format: functional; conditions: isolate PA264-104354, 18 h
Enterobacter cloacae = experiment: Potentiation of rifampicin-induced antibacterial activity against Enterobacter cloacae 117029 assessed as fold reduction in rifampicin MIC at 7.5 uM incubated for 18 hrs by broth dilution method; format: functional; procedure, shortened: as §1
Pseudomonas aeruginosa [12] = experiment: Potentiation of moxifloxacin-induced antibacterial activity against MDR/XDR Pseudomonas aeruginosa isolate PA259-96918 harboring GyrA T83I mutant assessed as fold reduction in moxifloxacin MIC at 7.5 uM incubated for 18 hrs by broth microdilution method; format: functional; procedure, shortened: as §2
Pseudomonas aeruginosa [13] = experiment: Synergistic antibacterial activity against MDR/XDR Pseudomonas aeruginosa isolate PA264-104354 harboring GyrA T83I mutant assessed as fractional inhibitory concentration index in presence of moxifloxacin incubated for 18 hrs by broth microdilution method; format: functional
Procedure, shortened: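 Checkerboard synergy assay. Antibiotic and adjuvant in twofold dilutions in Mueller-Hinton broth. Inoculum 5 × 10^5 CFU/mL from a 0.5 McFarland suspension, 18 h at 37 °C, MIC read by turbidity and confirmed at 590 nm. FIC = MIC in combination / MIC alone for each agent, FICI = sum. Interpreted as ≤0.5 synergy, 0.5–4 no interaction, >4 antagonism.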

Pseudomonas aeruginosa [14] = experiment: Potentiation of rifampicin-induced antimicrobial activity against MDR/XDR Pseudomonas aeruginosa isolate PA259-96918 harboring GyrA Thr83Ile mutant assessed as rifampicin MIC80 incubated for 18 hrs by broth microdilution method (reference value: 16 microg/ml); format: functional; conditions: isolate PA259-96918, 18 h
Pseudomonas aeruginosa [15] = experiment: Potentiation of rifampicin-induced antimicrobial activity against MDR/XDR Pseudomonas aeruginosa isolate 101885 harboring GyrA Thr83Ile mutant assessed as rifampicin MIC80 incubated for 18 hrs by broth microdilution method (reference value: 16 microg/ml); format: functional; conditions: isolate 101885, 18 h
Pseudomonas aeruginosa [16] = experiment: Potentiation of rifampicin-induced antimicrobial activity against MDR/XDR Pseudomonas aeruginosa isolate PA259-96918 harboring GyrA Thr83Ile mutant assessed as rifampicin MIC50 incubated for 18 hrs by broth microdilution method (reference value: 8 microg/ml); format: functional; conditions: isolate PA259-96918, 18 h

| SMILES | survival at 75 mg/kg (Pseudomonas aeruginosa [1]) [%] | MIC (Escherichia coli [2]) [µg/mL] | fractional inhibitory concentration index (FICI) (Escherichia coli [3]) | fractional inhibitory concentration index (FICI) (Acinetobacter baumannii [4]) | hemolysis at 1 h, 512 ug/ml [5] [%] | fractional inhibitory concentration index (FICI) (Acinetobacter baumannii [6]) | fold change (FC) (Pseudomonas aeruginosa [7]) | MIC (Escherichia coli [8]) [µg/mL] | fold change (FC) (Pseudomonas aeruginosa [9]) | fold change (FC) (Pseudomonas aeruginosa [10]) | MIC80 (Pseudomonas aeruginosa [11]) [µg/mL] | fold change (FC) (Enterobacter cloacae) | fold change (FC) (Pseudomonas aeruginosa [12]) | fractional inhibitory concentration index (FICI) (Pseudomonas aeruginosa [13]) | MIC80 (Pseudomonas aeruginosa [14]) [µg/mL] | MIC80 (Pseudomonas aeruginosa [15]) [µg/mL] | MIC50 (Pseudomonas aeruginosa [16]) [µg/mL] |
| --- | --- | --- | --- | --- | --- | --- | --- | --- | --- | --- | --- | --- | --- | --- | --- | --- | --- |
| Cl.Cl.Cl.Cl.Cl.NC[C@H]1O[C@H](O[C@H]2[C@H](OCCCCCCCCCCCCN3CCN(c4cc5c(cc4F)c(=O)c(C(=O)O)cn5C4CC4)CC3)[C@@H](O)[C@H](N)C[C@@H]2N)[C@H](N)C[C@@H]1O | 53 | 8 | 0.015 - 0.02 | 0.016 | < 10 | 0.531 | 32 | 32 |  |  |  |  |  |  |  |  |  |
| COc1c(N2C[C@@H]3CCCN(CCCCCCCCCCCCO[C@@H]4[C@@H](O)[C@H](N)C[C@H](N)[C@H]4O[C@H]4O[C@H](CN)[C@@H](O)C[C@H]4N)[C@@H]3C2)c(F)cc2c(=O)c(C(=O)O)cn(C3CC3)c12.Cl.Cl.Cl.Cl.Cl |  |  |  |  |  |  |  |  | 128 | 32 | 1 | >=128 | 16 | 0.09 | 0.13 | 0.13 | 0.06 |
